# TDP2 inh: blocks human TDP2 phosphodiesterase activity | actives 0.34% (n = 370,000) | AID 720702 | inhibition, % at 12.8 µM | recombinant TDP2, T5PNP hydrolysis, p-nitrophenol absorbance 415 nm | O95551;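 active means inhibition above the mean of all tested compounds plus 3 SD, set per campaign, cut at about 25% in these data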
# Target sequence (O95551 whole entry, looked up): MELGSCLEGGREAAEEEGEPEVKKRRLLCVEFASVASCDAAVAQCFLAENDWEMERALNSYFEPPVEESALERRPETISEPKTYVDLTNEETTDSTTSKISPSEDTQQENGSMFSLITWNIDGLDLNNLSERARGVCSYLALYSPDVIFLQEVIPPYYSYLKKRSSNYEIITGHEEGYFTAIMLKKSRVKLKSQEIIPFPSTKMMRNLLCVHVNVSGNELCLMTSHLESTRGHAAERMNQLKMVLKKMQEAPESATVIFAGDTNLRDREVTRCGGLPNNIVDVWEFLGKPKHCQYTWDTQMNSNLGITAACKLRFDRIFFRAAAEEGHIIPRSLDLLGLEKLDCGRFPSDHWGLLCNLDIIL
#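 Read-out basis: percent inhibition. System: recombinant human TDP2. Buffer or medium: Mg2+-containing Tris-HCl buffer, pH 7.5. Repeats: single replicate. Timing: reaction 2 h, 37 °C. Benchmarks: high control without enzyme, low control DMSO plus TDP2. Probe or stimulus: 5 mM T5PNP. Doses: 12.8 µM only. Measured by: epi absorbance of p-nitrophenol freed from T5PNP by hydrolysis.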
# MBD2 DNA inh: MBD2-methylated oligo binding inhibition. TR-FRET, MBD2 binding to methylated oligonucleotide. inhibition, % at 4.4 µM. actives 0.31% (n = 370,000); in the data active means inhibition above about 13%
# UHRF1 MBD2 ctr: UHRF1 methyl-DNA binding inhibition. Q96T88. UHRF1 binding to methylated oligo, TR-FRET. inhibition, % at 4.4 µM. actives 0.75% (n = 370,000); in the data active means inhibition above about 21%;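 further: UHRF1 SRA domain binding a hemimethylated CpG hairpin DNA probe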
# LEDGF integ inh: blocks HIV-1 LEDGF/p75-dependent DNA integration; TR-FRET IN-LEDGF/p75 DNA integration, Eu/Cy5; inhibition, % at 3.7 µM; actives 0.64% (n = 370,000); AID 743269;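 active means inhibition above the screen-wide mean plus 3 SD, cut at about 13% in these data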;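 further: signal is the Cy5 over europium emission ratio at 671 and 618 nm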
# Rin1 Abl inh: blocks binding of human Rin1 to Abl; TR-FRET Rin1/Abl binding, biochemical; P00519+Q13671; AID 588664; inhibition, % at 7.35 µM; actives 0.4% (n = 360,000); in the data active means inhibition above about 5%, passing the limit was not always enough
# A number is an active result; . = inactive; / = not tested or not shown. This is a sample that favours compounds with a hit; in the whole collection about 1.9% have one here.
SMILES,TDP2 inh,MBD2 DNA inh,UHRF1 MBD2 ctr,LEDGF integ inh,Rin1 Abl inh
CCOc1ccc(CC(=O)N/N=C/c2sccc2C)cc1,.,.,.,.,.
CC1=C(C(=O)N2CCOCC2)CC(CC(=O)NC2CCCCC2)C(=O)N1Cc1ccccc1 (configuration not stated),.,.,22,.,.
CC1=NN(C(C#N)c2ccccc2O)C(C)(C)C1 (configuration not stated),.,.,30,.,.
C#CCN1C(=O)S/C(=C\c2ccc(-c3ccc(C(=O)O)cc3C)o2)C1=O,.,.,40.9,.,.
CC(=O)c1cc(O)c2ccccc2c1O,42.2,.,.,.,.
Cc1cccc(Sc2ccc([N+](=O)[O-])cc2[N+](=O)[O-])n1,.,.,28.0,.,.
Cc1cc2c(=O)cc(-c3ccccc3)oc2c(C(=O)O)c1C,.,.,.,.,.
CCNC(=O)C1CCCN(C(=O)Cc2cccs2)CC1 (configuration not stated),.,.,23.9,.,.
CCCCCCCCN1C(=O)[C@@H](CC(=O)NCC2CCCCC2)C[C@@]2(C(=O)OC)C1=C[C@H](COCc1ccccc1)O[C@@H]2C,.,.,.,.,/
CCN(CC)c1nc(C(F)(F)F)nc2c1nnn2Cc1ccccc1,.,.,39,.,.
O=C(NC1=N[C@@]2(C=C3CCCCC3n3c(=O)n(-c4ccccc4)c(=O)n32)[C@H](Cc2ccccc2)N1Cc1ccccc1)c1ccccc1 (some centres not stated),.,.,.,.,/
Cc1cccn2cc(-c3ccc(S(=O)(=O)N4CCCCC4)cc3)nc12,.,.,25,.,.
CC1CCN(S(=O)(=O)c2ccc3c(c2)c(=O)c(C(=O)N2CCCCC2)cn3C)CC1,.,.,73,.,.
CCn1c(SCc2ccc(C(C)(C)C)cc2)nnc1-c1ccc(C(C)(C)C)cc1,.,.,.,.,/
Nc1cc(=O)[nH]c(SCC(=O)Nc2ccc(S(=O)(=O)N3CCCCC3)cc2)n1,.,.,.,.,.
CCCc1nc2ccc(C(=O)OC)cn2c1Cc1ccccc1OC,.,.,23,.,/
COc1ccc(S(=O)(=O)Nc2ccc(O)c3ccccc23)cc1,42,.,.,27,.
CCC(=O)N(CCC(Cc1ccccc1)c1ccco1)Cc1ccco1 (configuration not stated),.,.,.,.,.
Cc1ccc(NC(=O)C2CCN(c3nnc(-n4cccc4)s3)CC2)c(C)c1,.,.,.,.,/
COC(=O)c1ccc(N2CCOCC2)c(NC(=O)Nc2cccc(OC)c2)c1,.,.,24,.,.
COc1ccc(S(=O)(=O)NCc2ccccn2)cc1NC(=O)c1ccccc1,.,.,36,.,.
Cc1cccn2c(=O)nc(SCC(=O)NCc3ccc4c(c3)OCO4)nc12,.,.,.,.,.
COC(=O)[C@]12C[C@H](CC(=O)NCCC(C)C)C(=O)N(CCC3=CCCCC3)C1=C[C@H](C1CCCC1)O[C@@H]2C,.,.,.,.,/
CCOC(=O)[C@]12CCCC=C1N(Cc1ccc(OC)cc1)C(=O)[C@@H]2CC(=O)NCCCCc1ccccc1,.,.,.,.,/
COc1ccc(CNC(=O)O[C@H]2CC[C@@]34CCCN3C(=O)CCC[C@H]4[C@H]2C)cc1,.,.,.,.,/
SMILES,TDP2 inh,MBD2 DNA inh,UHRF1 MBD2 ctr,LEDGF integ inh,Rin1 Abl inh
CC(CCN1CCC(CN2C(=S)NCC2Cc2ccccc2)CC1)c1ccccc1 (configuration not stated),.,.,21,.,.
CC(C)C[C@@H](CN1CCC[C@H]1CN1C(=O)C(=O)NC[C@@H]1Cc1ccc(O)cc1)N1C[C@H](Cc2ccccc2)N(CCc2ccccc2)C(=O)C1=O,.,.,.,.,/
COc1ccccc1NS(=O)(=O)c1cccc(NC(=O)c2sc3ccccc3c2Cl)c1,.,.,26,.,.
COc1ccc(CNS(=O)(=O)CC2NCc3ccc(C)cc32)cc1 (configuration not stated),.,.,.,.,/
CCN(CC)C(=S)NC(=O)c1cccnc1,.,.,.,.,.
C=CCCC(=O)N1CCC(C(=O)NCC2COc3ccccc3O2)CC1 (configuration not stated),.,.,.,.,/
COC1(OC)C(/C=C/c2ccc(C)cc2)C(C#N)(C#N)C1(OC)OC (configuration not stated),.,.,21.1,.,.
O=C(O)C1=C(C(=O)O)C2C=CC1C2,.,.,33,.,.
CC1=NN(C(=O)COc2ccccc2)C(O)(c2cccnc2)C1 (configuration not stated),.,.,21,.,.
CN(C)c1cccc(/C=C2\CC3(OC(=O)c4ccco4)CCCN2C3)c1 (configuration not stated),.,.,.,.,/
COc1cc(CC2COC(c3ccc(O)c(OC)c3)C2COC(C)=O)ccc1O (configuration not stated),.,.,.,14,.
CN(C)S(=O)(=O)n1cc(/C=C(\NC(=O)c2ccccc2F)C(=O)N2CCCCC2)c2ccccc21,.,.,24,.,.
COc1cc(CNC2CCCC2)c(Br)cc1OC1CCCC1,.,.,30,.,.
Cc1noc(C)c1S(=O)(=O)NCc1ccc(CN(C)C)cc1,.,.,33,.,.
COc1ccc(OC)c(S(=O)(=O)N2CCCCC2C(=O)N2CCCN(C)CC2)c1 (configuration not stated),.,.,.,.,/
C#CCOCCOCCOCCNc1nc(N2CCOCC2)nc(N2CCN(C(=O)[C@H](CCC(=O)O)n3cc(C(N)CC(C)C)nn3)CC2)n1 (some centres not stated),.,.,.,.,/
Cc1sc2nc(COC(=O)c3c(F)cccc3F)[nH]c(=O)c2c1C,.,.,38,.,.
CC(=O)c1cccc(NC(=O)C2(c3ccccc3)CC2(Cl)Cl)c1 (configuration not stated),.,.,25.2,.,.
COc1ccc(CCNC(=O)c2cc(-c3ccc(Cl)c(Cl)c3)oc2C)cc1,.,.,22,.,.
O=C(CSc1nc2ccccc2o1)N/N=C/c1ccccc1,.,.,.,.,.
COC[C@@H]1CCCN1c1ccc2c(c1)OCCCN(C1CC1)S2(=O)=O,.,.,.,.,/
CN(Cc1ccccc1)C(=O)OCc1cn(Cc2ccccc2Cl)nn1,.,.,.,.,/
COc1ccccc1OCc1ccc(C(=O)N(C)c2ccccc2)o1,.,.,25,.,.
O=C(CSc1nc2ccccc2o1)NN=C/C=C/c1ccccc1,.,.,.,.,/
Cc1nc(-c2ccccc2)sc1-c1ccnn1C,.,.,43,.,.
NC(=O)N[C@@H](Cc1c[nH]c2ccccc12)C(=O)OCC(=O)N1CCCCC1,.,.,24,.,.
O=C(NC1CCCC1)C1(C(=O)C2CC2)CC(c2ccccc2C(F)(F)F)=NO1 (configuration not stated),.,.,.,.,/
Cc1ccc(Cn2cc(SCC(=O)Nc3nccs3)c3ccccc32)cc1,.,.,.,.,.

# Bioassay records from PubChem BioAssay.
